# A selection: hits, their analogues and other compounds. The true share with any hit is near 3.7%.
# KCNK9 inh: KCNK9 potassium channel inhibitors, primary screen, HEK293 cells, thallium flux | FluxOR thallium flux fluorescence; active compounds read low | B-score at 10 µM | 310,000 compounds, 1.2% hits;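 active = ratio B-score over 3 SD below the library mean, with starting fluorescence within 5 SD of its mean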;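 also: negative B-score means less thallium flux so channel inhibition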
# KCNQ1 inh: inhibitors of human KCNQ1 channel, primary screen, cell-based, thallium flux, high-throughput; Potassium voltage-gated channel subfamily KQT member 1 (Homo sapiens), P51787; 310,000 compounds, 1.3% hits; B-score at 10 µM; CHO-K1 KCNQ1, FluxOR thallium flux fluorescence; active compounds read high;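 active = compounds whose thallium flux B-score, printed positive for inhibition, exceeds three library SD while starting fluorescence stays within three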;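 also: channel opened by potassium depolarization with thallium stimulus after 20 min compound exposure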
# hERG protect: hERG rescue from dofetilide block, primary screen, cell-based, CHO-hERG, FluxOR thallium flux, dofetilide IC70 | Voltage-gated inwardly rectifying potassium channel KCNH2 (Homo sapiens), Q12809 | dofetilide IC70 present | activation (rescue from dofetilide block), less the hit threshold, % at 10 µM | 310,000 compounds, 0.51% hits | AID 1511, 2009;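 active = activation above the mean of controls blocked by dofetilide plus 5 SD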;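 also: thallium influx through hERG after potassium depolarization seen as dye fluorescence rise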
# KCNQ1 pot: potentiators or activators of KCNQ1 channel, primary screen, cell-based, thallium flux, high-throughput. CHO-K1 KCNQ1, thallium flux FluxOR fluorescence; active compounds read high. B-score at 10 µM. AID 2648, 2010. Potassium voltage-gated channel subfamily KQT member 1 (Homo sapiens), P51787. 310,000 compounds, 0.35% hits;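 active = fluorescence ratio B-score, a plate-corrected score, at least three library SD, with initial intensity B-score within 5 SD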
#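 Medium – assay buffer, equal DMSO in all wells · Material – CHO-K1 cell line with stable KCNQ1 potassium channel expression · Signal – kinetic FluxOR thallium fluorescence, 10-s 1-Hz baseline, 110-s post-stimulus read · Compound – single concentration per compound, DMSO matched to controls · Schedule – 37 °C overnight plating, 90-min dark dye load, 20-min compound pretreatment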
# KCNK3 block: human KCNK3 channel inhibitors, primary screen, CHO cells, FluxOR thallium flux, B-score; Potassium channel subfamily K member 3 (Homo sapiens), O14649; FluxOR fluorescence; active compounds read low; B-score at 10 µM; 340,000 compounds, 0.84% hits; AID 602410, 2012;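 active = B-score under library mean minus 4 SD, starting fluorescence ratio at most library mean plus 5 SD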;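 also: more negative B-score means stronger inhibition of thallium flux through KCNK3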
# Kir21 block: inhibitors of mouse Kir2.1 inward-rectifier potassium channel | HEK293-Kir2.1, FluxOR thallium flux fluorescence; active compounds read low | AID 1672, 2009 | 310,000 compounds, 0.85% hits | B-score at 10 µM | Inward rectifier potassium channel 2 (Mus musculus), P35561;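 active = fluorescence ratio B-score at or below minus 3 SD of library scores, with starting-brightness B-score within 2 SD, cut at about -4.2 in these data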;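 also: channel flux triggered by added potassium and thallium sulfate stimulus; B-score of peak minus minimum fluorescence over baseline after thallium stimulus; more negative B-score means stronger Kir2.1 block with less thallium influx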
# * hit, by the source's call; i = inactive; nt = no result given.
SMILES,KCNK9 inh,KCNQ1 inh,hERG protect,KCNQ1 pot,KCNK3 block,Kir21 block
COc1ccccc1NCC(=O)n1nc(C)cc1C,i,i,6.7*,i,i,-0.67
Cc1cccc(NC(=S)NCC(C)CSc2ccc(Cl)cc2)c1 (centres undefined),i,9*,-26,i,i,-1.1
O=C(Nc1nccs1)c1cccc(NC(=O)C(F)(F)F)c1,i,i,-12,i,i,0.21
O=C1CC/C=C\C[C@@H](CC(=O)N(CCO)Cc2ccccc2)C(=O)N[C@H](Cc2c[nH]c3ccccc23)CO1,nt,nt,nt,nt,i,nt
O=c1[nH]cnc2scc(-c3ccccc3)c12,i,i,-7,i,i,-0.55
COC(=O)/C(=C\Nc1ccc(Cl)cc1Cl)NC(=O)c1ccc(OC)cc1,i,i,-19,i,i,-1.2
COC(=O)c1ccc(C(C(=O)NC2CCCCC2)N(Cc2ccccc2)C(=O)Cc2cccs2)cc1 (centres undefined),i,i,-8,i,i,-0.95
CCN1C(=O)N(C)[C@@H](c2ccccc2)C(C(=O)OC)=C1C,i,i,-3,i,i,-1.1
CN(C)c1cccc(C(=O)OCC(=O)Nc2ccccc2Sc2ccccc2)c1,i,6*,-14,i,i,0.63
CCN(c1ccc(NC(=O)c2ccc(Cl)nc2)cc1)C(C)C,i,i,5.9*,i,i,1.1
Cc1cc(Nc2ccc(Cl)cc2)nc(NCc2ccccc2)n1,i,i,-18,i,i,-7*
CC1CCN(C(=O)c2ccc(N3CCOCC3)c([N+](=O)[O-])c2)CC1,nt,nt,nt,nt,i,nt
Cc1ccc(COCCN2CCN(S(=O)(=O)c3ccc(C)cc3)CCC2=O)cc1,i,i,-5,i,i,0.07
Cn1c2ccc(F)cc2c2nnc(SCC(=O)Nc3cccc(O)c3)nc21,i,i,5.2*,i,i,1.2
CCCCCCC[C@@H](C/C=C/CCC(=O)N(C)C/C(=C/Cl)C/C(=C\C(=O)N1CC(OC)=CC1=O)OC)OC,nt,nt,nt,nt,-8.8*,nt
CCOc1ccc(C(=O)NCC(=O)NCCSc2ccc(Br)cc2)cc1OCC,nt,nt,nt,nt,-9.8*,nt
O=C(NCCc1ccccc1Cl)C1CC(=O)N(C2CCCCC2)C1 (centres undefined),i,i,-5,i,i,0.25
COc1ccc(N(CC(=O)N2CCN(Cc3ccccc3)CC2)S(C)(=O)=O)cc1OC,i,i,9.3*,i,i,-0.01
CC(C)c1ccc(CC(C)C2C3=C(CCCC3=O)OC3=C2C(=O)CCC3)cc1 (centres undefined),i,7*,-15,i,i,-0.01
CC(=O)c1cccc(NC(=O)C(C)N(C)CC(=O)Nc2ccc(Cl)cc2)c1 (centres undefined),i,i,-10,i,i,1.4
COc1ccc2nc(NC(=O)c3ccccc3O)sc2c1,i,i,-9,i,i,-0.11
Cc1ccc(C)n1-c1ccc(C(=O)Nc2ccccc2F)cc1,i,i,-16,i,i,1
Cc1cccc(-c2nnc(NC(=O)c3ccc(Cl)cc3)o2)c1,i,i,-12,9*,i,-0.24
CCCC(=O)Nc1nc2c(s1)COc1ccccc1-2,i,i,-6,i,i,1.8
CC(=O)N1CCN(S(=O)(=O)c2ccc3c(c2)CC(=O)N3)CC1,nt,nt,nt,nt,i,nt
SMILES,KCNK9 inh,KCNQ1 inh,hERG protect,KCNQ1 pot,KCNK3 block,Kir21 block
CC(=O)Oc1ccccc1C(=O)Nc1ccccc1C(=O)N1CCCCC1,i,i,-8,i,i,1.5
C=CCn1c(=S)[nH]c2sc3c(c2c1=O)CCC3,i,i,16*,i,i,1.1
COC(=O)c1ccc(CSc2ncnc3sc(C)c(C)c23)o1,i,i,8.8*,8*,i,-0.04
CCOC(=O)C1=C(C)N=C2SC(C(=O)OC)=CC(=O)N2C1c1ccc(F)cc1 (centres undefined),i,i,-13,i,i,-5.4*
CC1COc2ccccc2N1S(=O)(=O)c1ccc(Cl)cc1 (centres undefined),i,i,-17,i,i,-4.4*
CCCn1c(NCc2cccc(OC)c2OC)nc2ccccc21,i,i,-5,i,i,-0.57
Cc1noc(C)c1CSc1nc2sc(C)c(C)c2c(=O)n1-c1ccccc1,i,i,-6,i,i,0.59
CCOC(=O)C1(CCOc2ccccc2)CCN(Cc2cc(OC)c3c(c2)OCO3)CC1,i,i,-18,i,i,-1.3
COc1cc(NC(=O)Cn2cnc(S(=O)(=O)N3CCC(C)CC3)c2)cc(OC)c1OC,i,i,-7,i,-9*,2.7
Cc1cc(Cl)n2c(nc3ccccc32)c1C#N,i,6*,-30,i,i,-1.5
COc1ccc2[nH]cc(CCn3ccc(O)c(C/C=C/c4ccccc4)c3=O)c2c1,i,i,-18,i,i,-0.01
Cc1ccc(N(CN2CCCC2=O)C(=O)c2ccc(OC(C)C)cc2)cc1,i,i,2,i,i,0.61
Cc1c(Cl)cccc1Nc1ncccc1C(=O)OCC(O)CO (centres undefined),i,i,-9,i,nt,0
C=CCN1C(=O)/C(=C2/Sc3ccc(OC)cc3N2CC)SC1=S,i,6*,-4,i,i,1.5
CCOc1c2ccc(C(=O)NCc3ccc(OC)cc3)cc2nn1CCOC,i,i,-4,i,i,-0.93
Nc1nc(=S)[nH]c2c1C1(CCCC1)Cc1ccccc1-2,i,i,6.1*,i,i,-1.5
COc1ccc(O)c(C=NCC(C)N=Cc2cc(OC)ccc2O)c1 (centres undefined),i,i,-3,i,i,0.9
Cc1ccc(S(=O)(=O)SCCCSS(=O)(=O)c2ccc(C)cc2)cc1,nt,nt,nt,nt,i,nt
CC(C)(C)C1CCC(=O)N(CCOc2ccccc2)CC1 (centres undefined),i,i,-13,i,i,-5.6*
C=CCc1c(C)nc(-c2ccccc2)nc1N/N=C/c1ccccc1,i,6*,-12,i,i,0.41
